The values that follow come from PMC7029422 (Bioorganic & medicinal chemistry, 2020).

Assay [1] has as its system MDA-MB-435 human melanoma cells. Description: Cytotoxicity against MDA-MB-435 cells. Format: cell-based. Particulars: MDA-MB-435, 72 h, read-out: IC50 value toward the MDA-MB-435 human melanoma cells.
In assay [2] the test system is HT-29 human colon cancer cells. The assay can be described thus: Cytotoxicity against HT-29 cells. Format: cell-based. Particulars: HT-29, 72 h, read-out: IC50 value toward the HT-29 human colon cancer cells.
The test system of assay [3] is glucose uptake in H1299 human lung cancer cells. The assay can be described thus: Glucose uptake assay. Format: cell-based. Particulars: 30 μM, 15 min treatment; WZB117 30 μM as positive control. In a few lines:
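H1299 cells (DMEM, 25 mM glucose, 10% FBS, 37 °C, 5% CO2) in 24-well plates; washed, serum-starved in FBS-free DMEM 1.5 h, then 30 min in glucose-free KRP. Test compound at final 30 μM for 15 min. Uptake then started with 37 MBq/L 2-deoxy-D-[3H]glucose plus 1 mM glucose (final) for 40 min. Stopped with PBS; lysate radioactivity counted by liquid scintillation. Triplicate, three independent experiments; Student's t-test versus vehicle.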

The target of assay [4] is Na^+/K^+-ATPase (adenosine 5′-triphosphatase from porcine cerebral cortex). Particulars: read-out: Na+/K+-ATPase activity inhibition, IC50; previous investigation; cited from earlier work.
In assay [5] the test system is OVCAR3 human ovarian cancer cells. The assay can be described thus: Cytotoxicity against OVCAR3 cells. Format: cell-based. Particulars: OVCAR-3, 72 h, read-out: IC50 value toward the OVCAR3 human ovarian cancer cells.

Each structure is given as a SMILES string. pIC50: −log10 of the molar value. Entries after “also recorded” stand apart in the source; their conditions may differ.

Turning to `CO[C@H]1[C@H](O[C@H]2CC[C@]3(C=O)[C@H]4CC[C@]5(C)[C@@H]6CC[C@]5(O[C@H]5OC(=O)C[C@H]56)[C@@H]4CC[C@]3(O)C2)O[C@H](C)[C@H](O)[C@@H]1OC` [Compound 3a, (+)-20,22-dihydro-14,21-epoxystrebloside], the pIC50 in assay [1] is < 4.70.

Turning to `CO[C@H]1[C@H](O[C@H]2CC[C@]3(C=O)[C@H]4CC[C@]5(C)[C@@H](C6=CC(=O)OC6)CC[C@]5(O)[C@@H]4CC[C@]3(O)C2)O[C@H](C)[C@H](O)[C@@H]1OC` [Compound 3, (+)-strebloside], the pIC50 in assay [2] was 6.77; in assay [4], 6.80; in assay [5], 6.89. In addition, in assay [3], the “Inhibition of glucose uptake/transport in H1299 cells” value is “did not inhibit glucose uptake; also recorded: did not inhibit glucose transport”. In the case of `CO[C@H]1[C@H](O[C@H]2CC[C@]3(C=O)[C@H]4CC[C@]5(C)[C@](O)(C6=CC(=O)OC6)CC[C@]5(O)[C@@H]4CC[C@]3(O)C2)O[C@H](C)[C@H](O)[C@@H]1OC` [Compound 1, (3β)-3-[(2,3-di-O-methyl-β-D-fucopyranosyl)oxy]-5β,14β,17β-trihydroxy-19-oxo-17-epi-card-20(22)-enolide], in assay [1], the pIC50 is < 4.70. As to `CC(=O)O[C@H]1C(=O)[C@@]2(C)[C@H]([C@H](OC(=O)c3ccccc3)[C@]3(O)C[C@H](OC(=O)[C@H](O)[C@@H](NC(=O)c4ccccc4)c4ccccc4)C(C)=C1C3(C)C)[C@]1(OC(C)=O)CO[C@@H]1C[C@@H]2O` [Paclitaxel, reference compound], the pIC50 in assay [2] is 9.10.
